The values that follow come from ChEMBL document CHEMBL1128693, “Novel cytotoxic 3'-(tert-butyl) 3'-dephenyl analogs of paclitaxel and docetaxel” (J Med Chem, 1995).

The subject of data set [1] is B16. Put plainly: The compound was tested for Cytotoxic concentration against B16 melanoma cells relative to paclitaxel. Type of data set: functional. Conditions: Mus musculus, B16, read-out: ED50.
Data set [2] is described as follows: Ratio of ED50 in microtubule assembly in presence of paclitaxel to only compound. Type of data set: functional. In a few lines:
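Bovine brain tubulin purified by three temperature-dependent assembly-disassembly cycles plus phosphocellulose-biogel P-10 chromatography, cleared at 27000g for 10 min. Varied compound levels incubated with 10 μM tubulin and 0.5 mM GTP in PEM buffer (0.1 M Pipes pH 6.9, 1 mM MgSO₄, 1 mM EGTA), 37 °C, 15 min. Spun at 40000g for 4 min; supernatant protein by Bradford. […] Ratio against paclitaxel ED50.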

For data set [3], the system named is B16. Kind of data set: The compound was tested for Cytotoxic concentration against B16 melanoma cells. It is filed as functional. Conditions: Mus musculus, B16, read-out: ED50.
The target in data set [4] is T1, Tubulin (Bos taurus) (UniProt Q6B856+Q862L2+Q862F3). Put plainly: Promotion of tubulin polymerization.
The target in data set [5] is T1, Tubulin (Bos taurus). Put plainly: ED50 relative to paclitaxel in promoting tubulin polymerization.
Data set [6] is described as follows: Water solubility relative to Paclitaxel solubility. It is filed as ADME. Particulars: buffer. In a few lines:
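Solubility in water by HPLC on a phenyl column: mobile phase A, 50% methanol/50% water; mobile phase B, acetonitrile. About 0.4 mg compound placed in 9 mL water in a 10 mL volumetric flask, sonicated 15 min in cold water. Quantified against a methanol standard curve (about 0.5 mg/mL serially diluted) of concentration vs HPLC peak area. Reported in µg/mL and as a ratio to paclitaxel solubility.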

Data set [7] can be described thus: Water solubility of the compound. Type of data set: ADME. Conditions: read-out: S. In a few lines:
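Aqueous solubility by HPLC on a phenyl column. Mobile phases were 50% methanol/water and acetonitrile. The standard curve came from about 0.5 mg sample in 1 mL methanol with serial dilutions, plotting concentration against HPLC peak area. For samples, about 0.4 mg was placed in 9 mL water and sonicated 15 min in a cold-water bath.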

≈ marks a conversion by molar mass, not a printed value. Where only a bound is given, the exact number is not on record here.

On to `CC(=O)O[C@@]12CO[C@@H]1C[C@H](O)[C@@]1(C)C(=O)[C@H](O)C3=C(C)[C@@H](OC(=O)[C@H](O)[C@@H](NC(=O)Oc4ccccc4)C(C)(C)C)C[C@@](O)([C@@H](OC(=O)c4ccccc4)[C@H]21)C3(C)C`, for which the values for the EC50 in the data set on B16 [1] and in the data set on B16 [3] were 31.3 nM and more than 1000 nM, respectively. For the same molecule, the Ratio in data set [2] was found to be 1.4. Also, the ED50 at Tubulin (Bos taurus) [4] amounted to 1300 nM; on Tubulin (Bos taurus) [5], 930 nM.

Regarding `CC(=O)O[C@@]12CO[C@@H]1C[C@H](O)[C@@]1(C)C(=O)[C@H](O)C3=C(C)[C@@H](OC(=O)[C@H](O)[C@@H](NC(=O)NC(C)(C)C)C(C)(C)C)C[C@@](O)([C@@H](OC(=O)c4ccccc4)[C@H]21)C3(C)C`, in data set [6], the Ratio was 97. Besides, the EC50 in the data set with B16 [1] is 29 nM; with B16 [3] it was 26 nM. The solubility in data set [7] stood at 29 µg/mL (≈ 36.9 µM). Moreover, the ED50 at Tubulin (Bos taurus) [4] worked out at 630 nM; on Tubulin (Bos taurus) [5] it was 1050 nM.

Take `CC(=O)O[C@@]12CO[C@@H]1C[C@H](O)[C@@]1(C)C(=O)[C@H](O)C3=C(C)[C@@H](OC(=O)[C@H](O)[C@@H](NC(=O)OC(C)(C)C)c4ccccc4)C[C@@](O)([C@@H](OC(=O)c4ccccc4)[C@H]21)C3(C)C.O.O.O` [DOCETAXEL]: the values for the Ratio in data set [6] and in data set [2] were 17 and 0.45, respectively. Further, the results for the EC50 in the data set on B16 [1] and with B16 [3] were 27 nM and 11 nM, respectively. In addition, the solubility in data set [7] was 5 µg/mL. In addition, the ED50 on Tubulin (Bos taurus) [4] was 510 nM; at Tubulin (Bos taurus) [5], 1140 nM.

With `CC(=O)O[C@@]12CO[C@@H]1C[C@H](O)[C@@]1(C)C(=O)[C@H](O)C3=C(C)[C@@H](OC(=O)[C@H](O)[C@@H](NC(=O)CC(C)(C)C)C(C)(C)C)C[C@@](O)([C@@H](OC(=O)c4ccccc4)[C@H]21)C3(C)C`, the Ratio in data set [6] worked out at 87. Besides, the EC50 was 29 nM in the data set with B16 [1] and 104 nM in the data set on B16 [3]. Further, the solubility in data set [7] came to 26 µg/mL (≈ 33.1 µM). The ED50 on Tubulin (Bos taurus) [4] was determined as 500 nM; at Tubulin (Bos taurus) [5], 1050 nM.

As to `CCC(C)(C)OC(=O)N[C@H]([C@@H](O)C(=O)O[C@H]1C[C@@]2(O)[C@@H](OC(=O)c3ccccc3)[C@@H]3[C@]4(OC(C)=O)CO[C@@H]4C[C@H](O)[C@@]3(C)C(=O)[C@H](O)C(=C1C)C2(C)C)C(C)(C)C`, the Ratio in data set [6] came out at 87. The values for the EC50 in the data set on B16 [1] and in the data set with B16 [3] were 31.3 nM and 18 nM, respectively. The solubility in data set [7] was 26 µg/mL (≈ 32.4 µM). In addition, the ED50 at Tubulin (Bos taurus) [4] was 420 nM; on Tubulin (Bos taurus) [5], 930 nM.

As to `CC(=O)O[C@@]12CO[C@@H]1C[C@H](O)[C@@]1(C)C(=O)[C@H](O)C3=C(C)[C@@H](OC(=O)[C@H](O)[C@@H](/N=C(/S)NC(C)(C)C)C(C)(C)C)C[C@@](O)([C@@H](OC(=O)c4ccccc4)[C@H]21)C3(C)C`, the EC50 in the data set with B16 [1] was 24.4 nM; in the data set on B16 [3], more than 1000 nM. The Ratio in data set [2] was 3.6. Further, the ED50 at Tubulin (Bos taurus) [4] stood at 3200 nM; on Tubulin (Bos taurus) [5] it was 900 nM.

As to `CCCCCCOC(=O)N[C@H]([C@@H](O)C(=O)O[C@H]1C[C@@]2(O)[C@@H](OC(=O)c3ccccc3)[C@@H]3[C@]4(OC(C)=O)CO[C@@H]4C[C@H](O)[C@@]3(C)C(=O)[C@H](O)C(=C1C)C2(C)C)C(C)(C)C`, the EC50 came to 31.3 nM with B16 [1] and 370 nM in the data set on B16 [3]. In addition, the Ratio in data set [2] is 2.3. Also, the ED50 on Tubulin (Bos taurus) [4] came out at 2100 nM; on Tubulin (Bos taurus) [5] it was 930 nM.

As for `CCCCOC(=O)N[C@H]([C@@H](O)C(=O)O[C@H]1C[C@@]2(O)[C@@H](OC(=O)c3ccccc3)[C@@H]3[C@]4(OC(C)=O)CO[C@@H]4C[C@H](O)[C@@]3(C)C(=O)[C@H](O)C(=C1C)C2(C)C)C(C)(C)C`, the Ratio in data set [6] is listed as 90. Moreover, the EC50 worked out at 31.3 nM with B16 [1] and 64 nM with B16 [3]. Moreover, the solubility in data set [7] came to 27 µg/mL (≈ 34.3 µM). The values for the ED50 at Tubulin (Bos taurus) [4] and at Tubulin (Bos taurus) [5] were 800 nM and 930 nM, respectively.

As for `CC(=O)O[C@@]12CO[C@@H]1C[C@H](O)[C@@]1(C)C(=O)[C@H](O)C3=C(C)[C@@H](OC(=O)[C@H](O)[C@@H](NC(=O)C(C)(C)C)C(C)(C)C)C[C@@](O)([C@@H](OC(=O)c4ccccc4)[C@H]21)C3(C)C`, the EC50 in the data set on B16 [1] amounted to 29 nM; in the data set with B16 [3] it was 930 nM. The Ratio in data set [2] was 1.3. For the same molecule, the ED50 at Tubulin (Bos taurus) [4] came to 1350 nM; at Tubulin (Bos taurus) [5], 1050 nM.

Regarding `CC(=O)O[C@@]12CO[C@@H]1C[C@H](O)[C@@]1(C)C(=O)[C@H](O)C3=C(C)[C@@H](OC(=O)[C@H](O)[C@@H](NC(=O)OC(C)(C)C)C(C)(C)C)C[C@@](O)([C@@H](OC(=O)c4ccccc4)[C@H]21)C3(C)C`, the Ratio in data set [6] is 93. Further, the EC50 in the data set with B16 [1] was determined as 31.3 nM; in the data set on B16 [3], 12.5 nM. In addition, the solubility in data set [7] was found to be 28 µg/mL (≈ 35.5 µM). Also, the results for the ED50 on Tubulin (Bos taurus) [4] and at Tubulin (Bos taurus) [5] were 350 nM and 930 nM, respectively.

For the molecule `CC(=O)O[C@@]12CO[C@@H]1C[C@H](O)[C@@]1(C)C(=O)[C@H](O)C3=C(C)[C@@H](OC(=O)[C@H](O)[C@@H](NC(=O)Nc4ccccc4)C(C)(C)C)C[C@@](O)([C@@H](OC(=O)c4ccccc4)[C@H]21)C3(C)C`, the Ratio in data set [6] was found to be 4.7. The EC50 in the data set on B16 [1] was 26.8 nM; in the data set on B16 [3] it was 18.8 nM. For the same molecule, the solubility in data set [7] amounted to 1.4 µg/mL (≈ 1.74 µM). The ED50 on Tubulin (Bos taurus) [4] was 330 nM; on Tubulin (Bos taurus) [5], 1040 nM.

As for `CC(=O)O[C@@]12CO[C@@H]1C[C@H](O)[C@@]1(C)C(=O)[C@H](O)C3=C(C)[C@@H](OC(=O)[C@H](O)[C@@H](NC(=O)c4ccccc4)C(C)(C)C)C[C@@](O)([C@@H](OC(=O)c4ccccc4)[C@H]21)C3(C)C`, the Ratio in data set [6] worked out at 9.3. Besides, the solubility in data set [7] was 2.8 µg/mL (≈ 3.54 µM). Besides, the ED50 on Tubulin (Bos taurus) [4] is 1700 nM; at Tubulin (Bos taurus) [5], 930 nM.

Consider `CC(=O)O[C@@]12CO[C@@H]1C[C@H](O)[C@@]1(C)C(=O)[C@H](O)C3=C(C)[C@@H](OC(=O)[C@H](O)[C@@H](NC(=O)OCC(C)C)C(C)(C)C)C[C@@](O)([C@@H](OC(=O)c4ccccc4)[C@H]21)C3(C)C`, for which the Ratio in data set [6] stood at 93. Also, the solubility in data set [7] was determined as 28 µg/mL (≈ 35.5 µM). The ED50 on Tubulin (Bos taurus) [4] was found to be 500 nM; at Tubulin (Bos taurus) [5], 930 nM.

Regarding `CC(=O)O[C@H]1C(=O)[C@@]2(C)[C@H]([C@H](OC(=O)c3ccccc3)[C@]3(O)C[C@H](OC(=O)[C@H](O)[C@@H](NC(=O)c4ccccc4)c4ccccc4)C(C)=C1C3(C)C)[C@]1(OC(C)=O)CO[C@@H]1C[C@@H]2O` [PACLITAXEL], in data set [6], the Ratio was 1. For the same molecule, the solubility in data set [7] was 0.3 µg/mL (≈ 0.351 µM).
